This is an account of results in paper PMC2193291 (The Journal of Experimental Medicine, 2000).

Where two headings read alike, the source gives them in different places. Bounds are passed on as bounds.

For assay [1], the target named is Human cRaf-1 C1 ZiF domain (Homo sapiens, UniProt P04049). Put plainly: Retinoid binding by quenching of intrinsic protein.
For a further assay, the target named is cRaf (Homo sapiens, UniProt P04049). It counts as cell-based. The gist of the method:
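COS-7 cells transfected with Flag-cRaf by calcium phosphate, kept 2 d in serum-free phenol-red-free DME, then given retinoids and/or scavengers (100 mM sodium azide, 1 mM N-acetylcysteine). UVB-irradiated at 400 μw/cm2 and incubated at 37°C for set times. Flag-Raf pulled down with anti-Flag M2 and washed in 0.5 M NaCl. Kinase reaction: 200 ng His-MEK(K97M), 60 μM ATP plus [γ-32P]ATP, 20 min, 30°C.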

Assay [2] deals with Human PKCα C1A ZiF domain (Homo sapiens, UniProt P17252). Briefly: Retinol binding by trp fluorescence quench, Gst fusion protein. The gist of the method:
(§1)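 Gst-ZiF fusions expressed in E. coli BL21/DE3 and purified on glutathione-agarose to >90%. Constructs: Drosophila C1A aa 40–101; C1B aa 105–261 plus trp 262; Vav aa 464–518 plus trp 519. Protein at 250 nM in helium-degassed PBS, titrated stepwise with all-trans retinol from a methanol stock. Trp emission 330 nm (excitation 280 nm), corrected for inner filtering. Kd from nonlinear fit over at least four independent measurements.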

In assay [3] the target is Human PKCα C1B ZiF domain (Homo sapiens, UniProt P17252). Described as above. Put shortly: as §1
Assay [4] concerns the target Human PKCδ C1A ZiF domain (Homo sapiens, UniProt Q05655). The assay is described as above. Put shortly: as §1
Assay [5] addresses Human PKCδ C1B ZiF domain (Homo sapiens, UniProt Q05655). Briefly: Retinol binding by trp fluorescence quench, Gst fusion protein.
Assay [6] has as its target T1, Human PKCμ C1A ZiF domain (Homo sapiens, UniProt Q15139).
T1 sequence (Q15139 146-196 limits assumed): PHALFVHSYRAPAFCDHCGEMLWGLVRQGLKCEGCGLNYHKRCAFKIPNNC
Put plainly: Retinol binding by trp fluorescence quench, Gst fusion protein. The gist of the method:
as §1

For assay [7], the target named is T2, Human PKCμ C1B ZiF domain (Homo sapiens, UniProt Q15139).
T2 sequence (Q15139 270-320 limits assumed): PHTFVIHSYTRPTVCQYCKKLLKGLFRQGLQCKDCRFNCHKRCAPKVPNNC
The assay is described as above. Put shortly:
as §1

For a further assay, the target named is T3, Human PKCζ C1 ZiF domain (Homo sapiens, UniProt Q05513).
T3 sequence (Q05513 130-180 limits assumed): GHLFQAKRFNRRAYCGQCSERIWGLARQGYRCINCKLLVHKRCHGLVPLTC
Briefly: Retinol binding by trp fluorescence quench, Gst fusion protein.

Assay [8] concerns the target Drosophila PKC C1A ZiF domain (Drosophila melanogaster, UniProt P05130). Briefly: Retinol binding by trp fluorescence quench, Gst fusion protein. The gist of the method: as §1
The target in assay [9] is Drosophila PKC C1B ZiF domain (Drosophila melanogaster, UniProt P05130). The assay is described as above. Put shortly:
as §1

The target of assay [10] is T4, S. cerevisiae PKC C1A ZiF domain (Saccharomyces cerevisiae, UniProt P24583).
T4 sequence (P24583 414-461 limits assumed): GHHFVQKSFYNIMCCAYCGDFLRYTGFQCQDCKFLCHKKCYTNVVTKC
Put plainly: Retinol binding by trp fluorescence quench, Gst fusion protein.

In assay [11] the target is T5, S. cerevisiae PKC C1B ZiF domain (Saccharomyces cerevisiae, UniProt P24583).
T5 sequence (P24583 481-531 limits assumed): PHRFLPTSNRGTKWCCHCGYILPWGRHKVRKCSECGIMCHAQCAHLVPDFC
Put plainly: Retinol binding by trp fluorescence quench, Gst fusion protein. The gist of the method:
as §1

A further assay addresses T6, Human Vav C1 ZiF domain (Homo sapiens, UniProt P15498).
T6 sequence (P15498 with tags, fused parts or gaps): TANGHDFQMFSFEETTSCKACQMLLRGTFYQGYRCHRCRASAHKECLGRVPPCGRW
Described as above. Put shortly: as §1

In assay [12] the target is Gst-Raf ZiF (human cRaf-1 ZiF domain) (Homo sapiens, UniProt P04049). Briefly: Retinol binding by fluorescence resonance energy transfer.
For assay [13], the system named is cRaf/MAPK (ERK1 and 2 phosphorylation). Briefly: Oxidative. The settings on record: 3T3 cells, 2 μM retinol. It counts as cell-based.
For another assay, the target named is PKCα (Mus musculus, UniProt P20444). Put plainly: PKCα immunoprecipitation/kinase assay of H2O2-activated 3T3 cells. It is filed as cell-based. Put shortly: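 3T3 cells retinol-depleted, some repleted 12 h with 2 μM retinol, then activated 10 min with graded H2O2 doses without staurosporine. Detergent lysates immunoprecipitated with PKCα antibody. Kinase activity measured in washed immunoprecipitates with H1 histone as substrate. Normalized data from six independent H2O2 titrations.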

In another assay the test system is MAPK (phospho-ERK). Briefly: Peroxide activation of endogenous MAPK in Jurkat cells, phospho-ERK Western blot. It is filed as cell-based. The settings on record: 100 μM H2O2, different concentrations of retinol. Put shortly:
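Jurkat cells grown serum-free and retinol-free, then given varying retinol concentrations. Activated 15 min later for 10 min with 100 μM H2O2. Endogenous MAPK activity read as phospho-ERK on Western blots.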
For orientation: Immunoblotting shows a protein as a band on a membrane.

Sequence of cRaf (P04049 whole entry): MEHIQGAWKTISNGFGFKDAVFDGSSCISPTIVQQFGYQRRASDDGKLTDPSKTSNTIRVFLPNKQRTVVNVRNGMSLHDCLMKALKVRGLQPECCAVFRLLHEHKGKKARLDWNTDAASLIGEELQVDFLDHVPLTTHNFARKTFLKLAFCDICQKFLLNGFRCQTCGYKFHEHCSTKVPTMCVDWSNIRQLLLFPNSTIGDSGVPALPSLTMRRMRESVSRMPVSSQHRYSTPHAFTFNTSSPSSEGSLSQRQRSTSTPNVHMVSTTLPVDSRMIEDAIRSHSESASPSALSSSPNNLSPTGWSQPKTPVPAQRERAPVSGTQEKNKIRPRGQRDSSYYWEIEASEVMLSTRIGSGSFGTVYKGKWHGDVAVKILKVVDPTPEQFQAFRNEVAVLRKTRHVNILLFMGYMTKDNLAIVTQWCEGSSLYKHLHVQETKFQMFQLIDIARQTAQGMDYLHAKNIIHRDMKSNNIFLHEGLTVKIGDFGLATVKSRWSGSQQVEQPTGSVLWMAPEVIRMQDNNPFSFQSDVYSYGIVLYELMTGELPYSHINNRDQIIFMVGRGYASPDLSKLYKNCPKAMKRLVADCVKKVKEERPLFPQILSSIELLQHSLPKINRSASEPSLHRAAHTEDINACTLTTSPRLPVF
Sequence of Human PKCδ C1A ZiF domain (Q05655 159-209): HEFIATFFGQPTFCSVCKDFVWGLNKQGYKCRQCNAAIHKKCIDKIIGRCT
Sequence of Human PKCδ C1B ZiF domain (Q05655 231-280): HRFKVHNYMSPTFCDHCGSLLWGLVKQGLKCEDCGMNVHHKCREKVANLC

Consider `CC(C=CC=C(C)C(O)CO)=CC=C1C(C)=CCCC1(C)C` (stereo not shown) [14HRR, 14-hydroxy-retro-retinol], for which the “Binding to native Gst-Raf4–256 (fluorescence quenching)” value in assay [1] (1-μM protein solution, native protein) is given as “saturable binding”.

For the compound `CC(=O)N[C@@H](CS)C(=O)O` [N-acetylcysteine], the “Effect on UVB-induced Raf activation” value at cRaf (N-acetylcysteine 1 mM) is on record as “abolished the Raf activation”.

In the case of `[2H]O[2H]` [deuterated water], on cRaf (addition of deuterated water), the “Effect on UVB-induced Raf activity” value is on record as “distinct, though moderate, enhancement”.

Consider `CC1=C(/C=C/C(C)=C/C=C/C(C)=C/CO)C(C)(C)CCC1` [retinol, all-trans retinol], for which the Kd (commonly a measure of binding affinity in units of concentration) in assay [1] (Binding constant, cRaf-1 amino acids 136–195, trp fluorescence quench, ± SE) is 22 ± 3.5 nM; in [2] it was 20.7 ± 4 nM; in assay [3] it was over 500 nM; in assay [4], 95.2 ± 1.3 nM; in [5], 67.3 ± 1.3 nM; in assay [6], 18.1 ± 8 nM. The Kd is 17.3 ± 4 nM in assay [7]; 34.1 ± 6.7 nM on Human PKCζ C1 ZiF domain; 18.5 ± 3.7 nM in assay [8]; over 500 nM in assay [9]; 17.9 ± 5.1 nM in assay [10]; over 500 nM in assay [11]. The Kd is over 500 nM at Human Vav C1 ZiF domain and 25.8 nM in assay [12]. Further, in assay [12] (truncated Gst-Raf Zif136–186 lacking trp 187), the FRET signal entry is given as “did not elicit a FRET signal”. Further, the “MAPK activity in retinol-repleted compared with retinol-deficient cultures” value in assay [13] (300 μM H2O2, peak at 10–15 min, phosphorylated p42) is listed as “two- to threefold higher”. The “MAPK activation by 5% FBS, retinol-sufficient vs retinol-deficient cultures” value in assay [13] (5% FBS) was “no differences”. At PKCα (150 nM phorbol ester), the “Activation of PKC by phorbol ester” value is given as “not significantly enhanced”. Besides, on PKCα (3T3 cells, 200 μM H2O2, in the presence of 2 μM retinol, 6 experiments), the “Increase of PKCα kinase activity at maximum stimulation over unstimulated cells” value came out at 20 fold. For the same compound, the “Optimum dose for enhancement of PKCα activation” value at PKCα (data not shown) turned out to be 1 µM. In addition, the “Overall retinol enhancement effect on PKCα kinase activity” value on PKCα (presence vs absence of retinol, 200 μM H2O2) came to 3 fold. The “Intrinsic PKC activation by retinol alone” value at PKCα (without H2O2) was “no intrinsic PKC activation”. Besides, the “Augmentation of UVB-induced Raf kinase activity” value on cRaf (COS cells replenished with 2 μM retinol, UVB) is reported as 2.2 ± 0.4 fold. Further, in the assay with MAPK (phospho-ERK), the “Enhancement of MAPK activation by peroxide” value is recorded as “dose-dependent enhancement”.

As for `[N-]=[N+]=[N-].[Na+]` [sodium azide], the “Effect on UVB-induced Raf activation” value at cRaf (sodium azide 100 mM) was “abolished the Raf activation”.
